Arrestin-AP2 inh: inhibitors of beta-arrestin/AP2 binding, primary screen, biochemical, GPCR trafficking, flow cytometry. inhibition, % at 10 µM. 0.31% of 340,000 active. AID 504490, 2011. beta-arrestin 1 C-terminal peptide binding to AP2 beta2-adaptin appendage (human). FITC-arrestin peptide / GST-AP2 beads; AP2 beta2 appendage carries R879A mutation;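 active = inhibition above a set limit, near 3 SD of compounds lacking own fluorescence, cut at about 54% in these data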;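 also: plate controls were DMSO wells for no effect and 5 µM unlabelled arrestin peptide for full effect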
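Test system: GST-tagged AP2 beta2-adaptin appendage (R879A) on 4 µm glutathione beads; also added: fluorescein-tagged arrestin peptide at 50 nM final; timing: 12 min plus 1 h, RT; signal: flow cytometry, FL1 (488/535 nm); read-out: percent drop in bead-associated FITC signal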
SENP1 FRET inh: human SENP1 catalytic domain inhibitors, primary screen, biochemical, FRET, uHTS; Sentrin-specific protease 1 (Homo sapiens), Q9P0U3; AID 624204, 2012; inhibition, % at 10 µM; 0.21% of 360,000 active; recombinant SENP1 catalytic domain, CyPet-SUMO1-YPet FRET cleavage;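 active = inhibition at least 30% at 10 µM, raw YFP signal under a set limit, fluorescence ratio 0.5 to 1.5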;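 also: 0% = enzyme with DMSO and 100% = no enzyme wells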
Target sequence (Q9P0U3 419-644 limits assumed): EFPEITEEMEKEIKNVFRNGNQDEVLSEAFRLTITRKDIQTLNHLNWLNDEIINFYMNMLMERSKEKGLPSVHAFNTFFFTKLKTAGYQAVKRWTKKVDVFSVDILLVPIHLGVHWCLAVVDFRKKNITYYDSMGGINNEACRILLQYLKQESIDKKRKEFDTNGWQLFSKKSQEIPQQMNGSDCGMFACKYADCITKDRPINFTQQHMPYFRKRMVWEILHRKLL
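Material – human SENP1 catalytic domain · Input – SENP1 enzyme, 20 pM final · Compound dosing – single concentration of 10 µM compound, 0.5% DMSO final · Timing – enzyme reaction for 50 min at room temperature, dark · Measured by – FRET fluorescence in CFP and YFP emission channels · Control set – no-enzyme wells low, DMSO-plus-enzyme wells high control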
hiPSC survival: enhancers of single-cell hiPSC survival, primary screen, ATPlite luminescence. 0.044% of 360,000 active. 100% = ROCK inhibitor wells, 0% = DMSO. AID 602274, 2012. survival enhancement, % at 20 µM; in the data active = survival enhancement above about 18%;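 also: cells exposed to compounds for 16 hours before the ATP read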
FAS-TE inh: FAS thioesterase domain inhibitors, primary screen, biochemical, fluorescence intensity, uHTS; inhibition, % at 15 µM; 0.67% of 360,000 active; Fatty acid synthase (Homo sapiens), P49327; recombinant FAS-TE, OMFH fluorogenic substrate, fluorescence endpoint;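 active = compounds whose normalised, plate-corrected inhibition of enzyme fluorescence in the single-dose primary screen is 50% or more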;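 also: 0% = DMSO with enzyme and 100% = substrate without enzyme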
Cardio protect: cardioprotection against H2O2-induced cell death, primary screen, uHTS, H9c2 cells, ATPLite luminescence; 0.63% of 360,000 active; AID 588492, 2011; H9c2 cardiomyocytes, H2O2 injury protection, 2 h; protection from H2O2 cell death, % at 20 µM;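 active = compounds giving at least 50% protection of heart cells from peroxide-induced death in the single-dose screen, raw or plate-pattern-corrected value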;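 also: 0% = DMSO wells with peroxide and 100% = DMSO wells without peroxide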
GRIN3A LBD mod: binders of NR3A ligand-binding domain, primary screen, biophysical, differential scanning fluorimetry, uHTS; Tm shift relative to glycine control, % at 25 µM; AID 1259313, 2017; NR3A LBD differential scanning fluorimetry, Tm shift; 0% = protein alone, 100% = glycine-bound protein; 2.5% of 340,000 active;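 active = melting temperature shift of at least 10% of the positive control shift, at one fixed dose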
* = called active by the depositor; · = not tested or not shown. Compounds with a hit are over-represented: about 4% of the library has one in this group of screens.

SMILES	Arrestin-AP2 inh	SENP1 FRET inh	hiPSC survival	FAS-TE inh	Cardio protect	GRIN3A LBD mod
CCOC(=O)CC1(C)Oc2ccccc2N1S(=O)(=O)c1ccc(C)cc1 (stereo not drawn)	·	2	·	·	·	·
O=C(CNC(=O)c1ccccc1Br)N/N=C/c1ccco1	21	3	0	-3	-2	0
COc1ccc(CN2C(=O)CSCC2(C)C(=O)NCc2ccccc2)cc1 (stereo not drawn)	·	-1	·	·	·	·
COc1cc(/C=N/NC(=O)c2cc(-c3ccccc3)nc3ccccc23)ccc1O	5	3	0	10	21	6
O=C(Nc1ccc(Cl)cc1)Nc1nc(-c2ccccc2O)cs1	-10	-1	0	9	-24	26*
COc1cc2cc(CN(C(=O)NC3CCCCC3)C3CCCC3)c(=O)[nH]c2cc1OC	6	11	-2	8	3	0
CS/C(=N\S(=O)(=O)c1ccccc1)c1ccccc1	3	3	0	-4	56*	0
CN1CCN(C2CN(CCc3ccccc3)S(=O)(=O)C2)CC1 (stereo not drawn)	·	2	0	-13	7	·
COc1cc(NC(=O)c2cc(C3CC3)on2)c(OC)cc1Cl	4	1	1	10	-10	14*
COCCNC(=S)N(CCc1c(C)[nH]c2ccc(F)cc12)Cc1cccnc1	14	-1	0	-2	4	13*
O=C1CCc2cccc(O)c2N1	-12	1	0	-7	3	8
CC(O)CNc1nc2sc3c(c2c(=O)n1CCc1ccccc1)CCCCC3 (stereo not drawn)	1	-9	-1	47	16	-3
O=C(Nc1cccc(S(=O)(=O)C(F)(F)F)c1)[C@@H]1O[C@H](CO)[C@@H](O)[C@H]1O	·	1	0	-10	-2	·
COc1ccc(-c2csc(NC(=S)NC(=O)c3cccs3)n2)cc1Br	4	-1	0	17	-2	38*
Cc1ccc(-c2cc(-c3cccc(F)c3)n[nH]2)c(O)c1	10	3	-1	11	-16	17*
CNC(=O)C1Cc2ccccc2CN1S(=O)(=O)c1ccc(OC)c(OC)c1 (stereo not drawn)	9	1	0	-6	2	0
COc1cccc(Nc2nc(-c3ccc(O)cc3)cs2)c1	4	-3	0	14	-10	23*
O=C(Cn1ccc(=O)[nH]c1=O)c1ccc([N+](=O)[O-])o1	·	-2	4	0	40	·
O=C(Nc1nc2ccccc2s1)c1ccc(Cl)s1	22	3	-2	2	-8	21*
COc1ccc(NC(=O)CCCn2c(=S)[nH]c3ccccc3c2=O)cc1	2	3	0	-6	10	1
CC(=O)Nc1cc(-c2cccc(NS(C)(=O)=O)c2)cn2c(-c3cccc(C(C)=O)c3)cnc12	·	-1	-3	3	78*	·
O=C(/C=C\c1ccccc1)Nc1ccc(NC(=O)c2ccco2)cc1	39	1	1	5	21	25*
C[C@H]1[C@@H](c2ccccc2)Oc2ccc(Cl)cc2S(=O)(=O)N1Cc1ccc(F)cc1F	0	-1	-1	26	-8	15*
C#CCOc1nc(Nc2cccc([N+](=O)[O-])c2)nc(OCC#C)n1	33	2	0	19	56*	-9
Cc1ccc(C(=O)Nc2cccc([N+](=O)[O-])c2)cc1S(=O)(=O)Nc1ccc(NC(=O)c2ccccc2)cc1	3	3	-2	36	1	36*
SMILES	Arrestin-AP2 inh	SENP1 FRET inh	hiPSC survival	FAS-TE inh	Cardio protect	GRIN3A LBD mod
CN1/C(=C\C(=O)c2cccc([N+](=O)[O-])c2)Sc2ccccc21	-7	0	0	3	-4	12*
Cc1cc(N/N=C/c2ccc(O)cc2O)nc(-n2nc(C)cc2C)n1	27	-2	1	-2	20	27*
C/C(=N/Nc1ccc([N+](=O)[O-])cc1)c1ccc(C)cc1C	1	-25	-2	48	-14	24*
COc1ccc(C(=O)Nc2ccc(Nc3ccccc3)cc2)cc1Br	12	-1	0	26	-5	24*
O=C(OCc1ccc(Cl)cc1Cl)c1cccnc1Cl	-3	3	10	25	-12	12*
O=C1NC[C@H](CCCCN2C[C@H](Cc3ccccc3)N(CCc3ccc(O)cc3)C(=O)C2=O)N(CCC2CCCCC2)C1=O	·	1	0	13	·	·
CC(C)(C)NC(=O)/C(=C/c1ccccc1F)NC(=O)c1ccc([N+](=O)[O-])cc1	2	4	-1	42	0	2
CC(C)NC(=O)N(C)C[C@H]1OCCCC[C@@H](C)Oc2ccc(N(C)C)cc2C(=O)N([C@H](C)CO)C[C@@H]1C	·	2	0	-13	0	·
Cc1ccc(S(=O)(=O)N2CCC(C(=O)NCCc3ccc(S(N)(=O)=O)cc3)CC2)cc1	-9	0	0	-10	2	4
COc1cc2c(cc1NC(=O)C(C)N1CCN(S(=O)(=O)c3ccc(C)c(C)c3)CC1)oc1ccccc12 (stereo not drawn)	14	0	0	27	5	-7
O=C(CSc1ccc(Cl)cc1)Nc1ccc(N2CCN(c3ccccc3)CC2)c(F)c1	-8	-5	0	-10	6	19*
CC1(C(=O)NCCC#N)CCN1C(=O)C1(c2ccccc2)CCCC1 (stereo not drawn)	·	4	-1	-9	2	·
CC(OC(=O)[C@H](C)N=C1NS(=O)(=O)c2ccccc21)C(=O)Nc1ccc(F)c(F)c1F (stereo partly drawn)	·	2	3	-5	7	·
CC1=C(C(=O)Nc2ccccc2)C(c2ccc(O)cc2)N2C(=O)CSC2=N1 (stereo not drawn)	41	-1	0	-25	-1	12*
COc1cc(NC(=O)Nc2cccc([N+](=O)[O-])c2)cc(OC)c1	31	3	-3	26	-26	29*
O=C(CSc1nc2ccccc2c(=O)n1CCCN1CCOCC1)Nc1ccccc1OC(F)F	4	3	-2	-1	21	0
CC(=O)Nc1cccc(-c2cnc(NC(C)=O)cn2)c1	·	-6	-2	-8	2	·
Cn1c(C(=O)Nc2ccccc2)cc2sccc21	18	-14	-4	4	-4	22*
